Source: PubChem (Johns Hopkins Ion Channel Center)
An excerpt weighted towards active compounds, which were near 3.8% of everything screened.
Kir21 inh – inhibitors of mouse Kir2.1 inward-rectifier potassium channel. Inward rectifier potassium channel 2 (Mus musculus), P35561. HEK293-Kir2.1, FluxOR thallium flux fluorescence; active compounds read low. B-score at 10 µM. hit rate 0.85% among 310,000;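 active = fluorescence ratio B-score at or below minus 3 SD of library scores, with starting-brightness B-score within 2 SD, cut at about -4.2 in these data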;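 note: channel flux triggered by added potassium and thallium sulfate stimulus; B-score of peak minus minimum fluorescence over baseline after thallium stimulus; more negative B-score means stronger Kir2.1 block with less thallium influx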
KCNQ1 act – potentiators or activators of KCNQ1 channel, primary screen, cell-based, thallium flux, high-throughput; Potassium voltage-gated channel subfamily KQT member 1 (Homo sapiens), P51787; CHO-K1 KCNQ1, thallium flux FluxOR fluorescence; active compounds read high; B-score at 10 µM; hit rate 0.35% among 310,000;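 active = fluorescence ratio B-score, a plate-corrected score, at least three library SD, with initial intensity B-score within 5 SD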
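Doses: Single concentration per compound, DMSO matched to controls | Test system: KCNQ1-transfected CHO-K1 cells | Timing: 90 min dye loading and 20 min compound exposure, both at room temperature | Measured by: Kinetic FluxOR thallium fluorescence, 10-s 1-Hz baseline, 110-s post-stimulus read | Medium: Assay buffer with matched DMSO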
KCNK9 inh – KCNK9 potassium channel inhibitors, primary screen, HEK293 cells, thallium flux; Potassium channel subfamily K member 9 (Homo sapiens), Q9NPC2; FluxOR thallium flux fluorescence; active compounds read low; B-score at 10 µM; hit rate 1.2% among 310,000;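 active = ratio B-score over 3 SD below the library mean, with starting fluorescence within 5 SD of its mean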;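 note: negative B-score means less thallium flux so channel inhibition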
Target sequence (Q9NPC2 whole entry, looked up): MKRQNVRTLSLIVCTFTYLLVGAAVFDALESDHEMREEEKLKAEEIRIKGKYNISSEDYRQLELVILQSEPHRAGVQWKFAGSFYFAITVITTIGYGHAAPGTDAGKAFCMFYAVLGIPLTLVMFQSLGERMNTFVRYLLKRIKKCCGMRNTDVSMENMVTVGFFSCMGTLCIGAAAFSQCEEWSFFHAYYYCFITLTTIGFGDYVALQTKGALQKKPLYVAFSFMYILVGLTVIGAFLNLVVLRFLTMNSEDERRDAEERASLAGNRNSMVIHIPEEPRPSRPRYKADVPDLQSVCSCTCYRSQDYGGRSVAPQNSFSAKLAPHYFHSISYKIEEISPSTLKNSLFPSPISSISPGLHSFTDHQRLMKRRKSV
hERG rescue – hERG rescue from dofetilide block, primary screen, cell-based, CHO-hERG, FluxOR thallium flux, dofetilide IC70 | dofetilide IC70 present | hit rate 0.51% among 310,000 | Voltage-gated inwardly rectifying potassium channel KCNH2 (Homo sapiens), Q12809 | activation (rescue from dofetilide block), less the hit threshold, % at 10 µM;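 active = activation above the mean of controls blocked by dofetilide plus 5 SD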;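 note: thallium influx through hERG after potassium depolarization seen as dye fluorescence rise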
KCNQ1 block – inhibitors of human KCNQ1 channel, primary screen, cell-based, thallium flux, high-throughput. Potassium voltage-gated channel subfamily KQT member 1 (Homo sapiens), P51787. CHO-K1 KCNQ1, FluxOR thallium flux fluorescence; active compounds read high. B-score at 10 µM. hit rate 1.3% among 310,000. AID 2642, 2010;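 active = compounds whose thallium flux B-score, printed positive for inhibition, exceeds three library SD while starting fluorescence stays within three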;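 note: channel opened by potassium depolarization with thallium stimulus after 20 min compound exposure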
KCNK3 block – human KCNK3 channel inhibitors, primary screen, CHO cells, FluxOR thallium flux, B-score | Potassium channel subfamily K member 3 (Homo sapiens), O14649 | FluxOR fluorescence; active compounds read low | B-score at 10 µM | hit rate 0.84% among 340,000 | AID 602410, 2012;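 active = B-score under library mean minus 4 SD, starting fluorescence ratio at most library mean plus 5 SD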;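 note: more negative B-score means stronger inhibition of thallium flux through KCNK3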
* = called active by the depositor; i = inactive; . = no result given.

SMILES	Kir21 inh	KCNQ1 act	KCNK9 inh	hERG rescue	KCNQ1 block	KCNK3 block
COc1ccc(-c2nn(-c3ccccc3)cc2/C=C/C(=O)NCCCn2ccnc2)cc1OC	-2.85	i	i	-36.4	7*	i
Cc1ccc(N2C(=O)c3ccc(C(=O)Nc4cccnc4)cc3C2=O)c(C)c1	-0.13	i	i	4.7*	i	i
CCC(NC(=O)CN1CCN(C(=O)c2cccs2)CC1)c1ccc(C)cc1 (configuration not stated)	.	.	.	.	.	i
CCC(C)n1c(=S)[nH]c2c(sc3ccc([N+](=O)[O-])cc32)c1=O (configuration not stated)	1.21	i	i	104.6*	i	i
Cc1ccc(C2(c3ccc(C)cc3)CC2C(=O)Nc2ccc([N+](=O)[O-])cc2O)cc1 (configuration not stated)	0.68	i	i	-10.9	11*	i
O=c1oc(-c2ccccc2)cc(Cl)c1Cl	-0.84	i	i	-24.3	6*	i
COc1ccc2nc(NC(=O)CN3CCOCC3)sc2c1	-1.23	i	i	7.3*	i	i
Cc1ccc([N+](=O)[O-])c2c1C(N1CC(C)OC(C)C1)C(C)(C)O2 (configuration not stated)	-0.4	i	i	5.4*	i	i
Cc1cc(NC(=O)c2ccc(Cn3nc(C)c(Br)c3C)o2)no1	0.14	i	i	-0.3	i	i
CN1CCN(CC(=O)N2c3ccccc3C(C)(c3ccc(Cl)cc3)CC2(C)C)CC1 (configuration not stated)	-4.8	i	i	-9.6	i	i
C#CCNC(=O)C1=C[C@H](C2CCCCC2)[C@@H](CCCO)[C@H](OCC)O1	-0.69	i	i	-11.7	i	i
COc1ccc(OC)c(/C=C/C(=O)N2CCN(S(=O)(=O)c3cc(C)ccc3C)CC2)c1	.	.	.	.	.	i
CCOC(=O)c1nc(Nc2ccccc2)c2ccccc2n1	2.08	i	i	-9.3	i	i
COc1cccc(CN(C(=O)Cc2c[nH]c3ccccc23)C(C(=O)NC2CCCCC2)c2cccs2)c1 (configuration not stated)	-1.64	i	i	-14.4	7*	i
CC(C)(C)C(=O)N/C(N)=N/c1nc2ccccc2o1	-0.4	i	i	-1.9	i	i
Cc1ccc(NS(=O)(=O)c2cccc3cccnc23)cc1Cl	-0.55	i	i	-6.2	i	i
CC(=O)Nc1sc(NC(=O)c2ccccc2)nc1-c1cccs1	0.73	i	i	5.5*	i	i
O=C(CNC(=O)c1cccs1)Nc1ccc2c(c1)OCCO2	2.18	i	i	-17.0	i	i
CCCCOC(=O)CSc1nc2c(cc1C#N)C(=O)CC(C)(C)C2	-0.22	i	-8.07*	-5.8	i	i
CC1(C)Cc2c(sc3c2c(=N)n(Cc2ccco2)c(=O)n3Cc2ccc(Cl)cc2)CO1	-0.01	i	i	-8.7	8*	i
CCCN(c1ccccc1F)S(=O)(=O)c1cc(-c2cc(C)no2)ccc1OC	-1.16	i	-7.77*	-16.2	i	i
Cc1ccc(OCC(=O)N/N=C/c2cc([N+](=O)[O-])ccc2N2CCCCC2)cc1	1.51	i	-7.45*	-6.3	i	i
CCCC(C(=O)Nc1cccc(S(=O)(=O)N2CCCC2)c1)c1ccccc1 (configuration not stated)	-0.45	i	-7.38*	-10.7	i	i
Cc1ccc(-n2c(C)cc(C(=O)COc3c(CO)cc(F)cc3CO)c2C)cc1C	-7.68*	i	i	-17.8	i	i
COC(=O)c1c(NC(=S)Nc2ccc(F)cc2[N+](=O)[O-])sc2c1CCCCC2	-0.23	10*	i	6.4*	i	i
SMILES	Kir21 inh	KCNQ1 act	KCNK9 inh	hERG rescue	KCNQ1 block	KCNK3 block
CCN(C(=O)COC(=O)C(Cc1ccccc1)N1C(=O)c2ccccc2C1=O)C1CCS(=O)(=O)C1 (configuration not stated)	-0.07	8*	i	-8.2	i	i
O=C(COC(=O)Cc1ccc(S(=O)(=O)N2CCOCC2)s1)Nc1ccc(F)cc1F	.	.	.	.	.	i
CCCCC(CC)CN1C(=O)/C(=C/c2ccncc2)SC1=S (configuration not stated)	-3.5	i	i	-2.9	7*	i
CCN1CCN(c2c(S(=O)(=O)c3ccc(C)c(C)c3)cnc3ccc(F)cc23)CC1	-0.36	i	i	-6.9	i	i
CCOc1cc(/C=C2\N=C(SC)SC2=O)cc([N+](=O)[O-])c1OC(C)=O	-0.5	i	i	-25.2	12*	i
CC(C)S(=O)(=O)c1cnc(-c2ccccn2)nc1N	-0.42	i	i	-6.2	i	i
Cc1onc(-c2ccccc2Cl)c1C(=O)Nc1nnc(-c2ccc(Cl)cc2Cl)s1	2.68	i	i	-8.8	8*	i
COc1ccc(-c2[nH]ncc2/C=N\NC(=O)c2ccc(C(C)(C)C)cc2)cc1OC	0.26	i	i	-8.0	6*	i
O=C(c1ccccc1)c1cc([N+](=O)[O-])ccc1N1CCOCC1	-1.26	i	i	-5.2	i	i
CN=C(Nc1ccc(C(=O)OC)s1)c1ccccc1	0.06	i	i	-0.7	i	i
CCCCCSc1nnc2c(n1)OC(C)N(C(C)=O)c1ccccc1-2 (configuration not stated)	-0.33	i	i	-11.1	i	-10.3*
CCN1CCCC1CNC(=O)c1ccc2c(c1)NC(=O)/C(=C\c1ccc(C)cc1)S2 (configuration not stated)	-2.78	i	i	-21.8	11*	i
Cn1c2ccc(F)cc2c2nnc(SCC(=O)Nc3cccc(O)c3)nc21	1.23	i	i	5.2*	i	i
Cc1cccc(-c2nnc(-c3cccc4ccccc34)o2)c1	.	.	.	.	.	-9.54*
CC(NC(=O)COC(=O)c1ccc(CO)cc1)C1CC2CCC1C2 (configuration not stated)	.	.	.	.	.	i
COc1ccc(CCNc2oc(COc3ccc(Br)cc3)nc2C#N)cc1OC	-0.11	i	-8.05*	-19.9	i	-11.9*
Cn1nnnc1SCC(=O)NC1CCCc2ccccc21 (configuration not stated)	0.32	i	i	6.3*	i	i
COc1cc(F)ccc1CN1CCC(C(=O)Nc2ccc(Oc3ccccc3)nc2)CC1	-0.96	i	i	-5.1	i	i
CCOC(=O)[C@H]1[C@H]2COc3ccccc3[C@@H]2N2C(=O)c3c(C)cc(C)cc3NC(=O)[C@@]12C	.	.	.	.	.	i
COc1cc(/C=N/NC(=O)c2ccc([N+](=O)[O-])cc2Cl)cc(Br)c1O	0.93	i	i	-5.7	i	i
